Data: ChEMBL document CHEMBL4513216, “Probing the Open Global Health Chemical Diversity Library for Multistage-Active Starting Points for Next-Generation Antimalarials” (ACS Infect Dis, 2020)

Test: Toxicity liver stage against HepG2, at 10uM
Assay type: cell-based
Design: test concentration 10 uM, cell line HepG2-A16-CD81EGFP
Conditions: human, HepG2-A16-CD81EGFP cells; read-out: INHIBITION
How it was run: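 Uninfected HepG2-A16-CD81EGFP cells, 3 × 10^3 per well, 1536-well, plated on prespotted compound at 10 μM final, parasite-free screening media added to match infected plates; puromycin 10 μM positive, DMSO 0.5% negative; run in parallel with 48 h PbLuc assay at 37 °C, 5% CO2; viability by CellTiter-Glo luminescence, normalized to controls.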
Work on `CC(C)CNC[C@H]1COCc2nc3cccnc3n21` yielded a cytotoxicity at 10 µM of -4.48%. Work on `c1ccc(Cc2nnc([C@H]3CCN(C4CCCCC4)C3)o2)cc1` yielded a cytotoxicity at 10 µM of -1.14%. Compound `Cc1cc2c(C)cc(O)cc2c(=O)o1` has a cytotoxicity at 10 µM of 5.73%. In the case of `CCCn1nnc(NCc2ccccc2OCc2ccc(Cl)cc2)n1`, the cytotoxicity at 10 µM is reported as 2.76%. With `CSCC[C@H](NC(=O)CCn1cc(C(C)=O)c2ccccc21)C(=O)O` the cytotoxicity at 10 µM was -3.91%. `Cc1csc(NC(=O)c2ccc(NC(=O)N3CCOCC3)cc2)n1` showed a cytotoxicity at 10 µM of 1.11%. `COCc1nn(CC2CC2)c2c1CN(C(=O)c1ccno1)CC2` showed a cytotoxicity at 10 µM of 10.4%. `O=C(c1ccncc1)N1CCc2onc(CN3CCCC3)c2C1` showed a cytotoxicity at 10 µM of -3.7%. `CN1CCN(C(=O)Cc2ccccn2)Cc2cccnc21` showed a cytotoxicity at 10 µM of -7.01%. `Cn1cc(CN2CCc3c(COCc4ccncc4)cncc3C2)cn1` showed a cytotoxicity at 10 µM of -2.37%. Work on `COc1ccc(CN2C[C@@H]3CN(C(=O)c4ccsc4)C[C@@H]3C2=O)cc1` yielded a cytotoxicity at 10 µM of -3.7%. Compound `O=C(c1ncccn1)N1C[C@@H]2COC[C@]2(c2nnc(C3CC3)o2)C1` has a cytotoxicity at 10 µM of -1.31%. Work on `O=C1CC(c2ccc(C(=O)O)cc2)c2ncn(-c3cccnc3)c2N1` (stereo unspecified) yielded a cytotoxicity at 10 µM of -1.64%. In the case of `CC(C)[C@H](NC(=O)NC1CCS(=O)(=O)C1)C(=O)Nc1cccnc1` (stereo partly specified), the cytotoxicity at 10 µM is reported as 6.85%. `CC(C)n1ncc2c1NC(=O)CC21C(=O)Nc2c(Cl)cc(Cl)cc21` (stereo unspecified) showed a cytotoxicity at 10 µM of 3.38%. Work on `CCOc1cccc(C(=O)Nc2ccn(CC)n2)c1` yielded a cytotoxicity at 10 µM of 8.19%. `CC(=O)c1ccc(NC(=O)C(C)Cn2cc(Br)cn2)cc1` (stereo unspecified) showed a cytotoxicity at 10 µM of 0.88%. Work on `COc1c(Br)c(C(=O)NC2CCCCC2)nn1C` yielded a cytotoxicity at 10 µM of 6.94%. In the case of `CCc1cc(C(=O)N2CCCC(c3cc(=O)nc4n3CCC4)C2)no1` (stereo unspecified), the cytotoxicity at 10 µM is reported as -2.6%. Compound `CN(C)CC1(O)CCN(C(=O)Cc2ccc3ccccc3c2)C1` (stereo unspecified) has a cytotoxicity at 10 µM of -6.77%. For `COCCC(=O)N1CCC(c2ccc3c(NC(C)C)n[nH]c3n2)C1` (stereo unspecified), the cytotoxicity at 10 µM was 0.691%. `Cc1cc(C)nc(C2CCN(C3CCCCC3)C2)n1` (stereo unspecified) gave a cytotoxicity at 10 µM of 7.33%. With `CCn1ncc(C(=O)NCCc2nc(-c3cccnc3)n[nH]2)c1C` the cytotoxicity at 10 µM was 1.94%. Compound `O=C(O)[C@@H]1CCN(C(=O)c2cscn2)[C@@H]1c1ccc(F)cc1` has a cytotoxicity at 10 µM of 4.97%. In the case of `CN(C)C(=O)c1c[nH]nc1C1CCN(S(=O)(=O)c2ccccc2)CC1`, the cytotoxicity at 10 µM is reported as -0.358%. Work on `O=C(Nc1ccccn1)C1CCN(C(=O)COc2ccccc2F)C1` (stereo unspecified) yielded a cytotoxicity at 10 µM of -24.6%. Compound `CNc1cccc(C2CCCN(C(=O)c3cnccn3)C2)n1` (stereo unspecified) has a cytotoxicity at 10 µM of -19.2%. With `CC(C)C1=NOC2(CCN(S(C)(=O)=O)CC2)C1` the cytotoxicity at 10 µM was 6.47%. Work on `CC(C)NC(=O)CCNC(=O)CCc1cc(Br)cs1` yielded a cytotoxicity at 10 µM of -3.16%. For `CCNC(=O)CNC(=O)c1nc(C2CC2)n(-c2ccccc2Cl)n1`, the cytotoxicity at 10 µM was 5.91%. With `O=C(O)c1ccc(-c2cscn2)cc1` the cytotoxicity at 10 µM was 7.68%. Compound `CC(C)(NCc1cccc(O)c1)c1ccc2c(c1)OCO2` has a cytotoxicity at 10 µM of 5.12%. Compound `CC(C)S(=O)(=O)CCN1CCN(C(C#N)c2ccccc2)CC1` (stereo unspecified) has a cytotoxicity at 10 µM of 0.401%. For `CCc1ccc(CC)c(NCc2cnc(N3CCOCC3)nc2)c1`, the cytotoxicity at 10 µM was 0.898%. For `Cc1cc(C(=O)N2CCNC(=O)CC2)c(C)n1CC(F)(F)F`, the cytotoxicity at 10 µM was 1.88%. In the case of `CCSCc1csc(-c2ccc(S(C)(=O)=O)cc2)n1`, the cytotoxicity at 10 µM is reported as 8.21%. `CCc1[nH]ncc1C(=O)N1CCN(c2nccc(OC)n2)CC1` gave a cytotoxicity at 10 µM of 0.296%. `Cc1csc(CNC(=O)NC2CCCN(S(C)(=O)=O)C2)n1` (stereo unspecified) showed a cytotoxicity at 10 µM of -6.3%. With `CN(C)c1ncccc1CNC(=O)c1csc(Br)c1` the cytotoxicity at 10 µM was -1.35%. `Cc1ccccc1C1(CNC(=O)N2CCC(CC(N)=O)CC2)CC1` gave a cytotoxicity at 10 µM of 4.48%. For `CCc1ncc(C(=O)N2CCOCC2CC(=O)c2ccccc2)s1` (stereo unspecified), the cytotoxicity at 10 µM was 2.58%. Compound `Cn1c(=O)ccn(CC(=O)NCC2Cc3ccccc3O2)c1=O` (stereo unspecified) has a cytotoxicity at 10 µM of -0.387%. `O=C(Cn1cc(Cl)cn1)Nc1ccc2c(c1)OCO2` showed a cytotoxicity at 10 µM of 4.57%. In the case of `O=C(Nc1ccc2c(ccn2CCN2CCOCC2)c1)c1ccncc1`, the cytotoxicity at 10 µM is reported as -2.9%. With `CCN1CCN(CC(O)c2ccc(Br)cc2)CC1` (stereo unspecified) the cytotoxicity at 10 µM was -6.95%. `Cc1cnn(C2CN(CC(=O)NCC3(c4ccccc4)CC3)C2)c1` gave a cytotoxicity at 10 µM of -10.9%. Work on `COC(=O)CCNC(=O)c1ccc(NC(=O)N(C)CC(C)(C)C)cc1` yielded a cytotoxicity at 10 µM of 8.01%. `Cc1nc(CN2CCN(C(=O)CCC(=O)c3ccccc3)CC2)no1` showed a cytotoxicity at 10 µM of 3.7%. `CCC(C)(NCC(=O)OC)c1nc(C)cs1` (stereo unspecified) showed a cytotoxicity at 10 µM of -3.94%. `O=C(Nc1cc(Cl)ccn1)c1nc(N2CCCC2)ncc1Cl` gave a cytotoxicity at 10 µM of -9.26%. With `O=C1CC2(CCCCC2)C(=O)N1CC(O)COCc1ccccc1F` (stereo unspecified) the cytotoxicity at 10 µM was 0.611%. For `CC(C)c1nn(C)c(N(C)C)c1CNCC(O)COc1ccccc1` (stereo unspecified), the cytotoxicity at 10 µM was 0.142%. In the case of `C=C(C)CN1CCCC(NS(C)(=O)=O)C1` (stereo unspecified), the cytotoxicity at 10 µM is reported as 4.21%. Compound `Cc1cnn(CC2CCCN2C(=O)CCc2c(C)nc(C)[nH]c2=O)c1` (stereo unspecified) has a cytotoxicity at 10 µM of -2.79%. Work on `O=S(=O)(c1ccc2c(c1)OCCO2)N1CCC(OCc2ccccn2)C1` (stereo unspecified) yielded a cytotoxicity at 10 µM of -1.18%. With `Cc1ccc(N2CCCC(NC(=O)Cc3csc(C)n3)C2=O)cc1` (stereo unspecified) the cytotoxicity at 10 µM was -1.31%.
